ChEMBL document CHEMBL1153083, “Antiprotozoal, anticancer and antimicrobial activities of dihydroartemisinin acetal dimers and monomers” (Bioorg Med Chem, 2009)

Assays:
SK-OV-3 = assay: Cytotoxicity against human SKOV3 cells after 48 hrs by neutral red assay; format: functional, cell-based; conditions: sk-ov-3
In short: (§1)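 Cells seeded at 25,000 per well and incubated 24 h, then exposed to samples for 48 h. Viable cells were counted by neutral red, with DMSO as vehicle control. IC50 or TC50 values were derived from logarithmic plots of growth inhibition versus concentration.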

[1] = Toxicity against pig LLC-PK11 cells after 48 hrs by neutral red assay; format: cell-based, Sus scrofa; conditions: llc-pk11, 48 h; in short: as §1
[2] = test system: Mycobacterium intracellulare; assay: Antibacterial activity against Mycobacterium intracellular ATCC 23068 by Franzblau method; format: functional, organism-based
Pseudomonas aeruginosa = assay: Antibacterial activity against Pseudomonas aeruginosa ATCC 27853 by modified CLSI/NCCLS method; format: functional, organism-based
SK-MEL = assay: Cytotoxicity against human SK-MEL cells after 48 hrs by neutral red assay; format: functional, cell-based; conditions: sk-mel; in short: as §1
[3] = Toxicity against african green monkey Vero cells; format: cell-based; conditions: chlorocebus sabaeus; in short: as §1
Staphylococcus aureus = assay: Antibacterial activity against methicillin-resistant Staphylococcus aureus ATCC 43300 by modified CLSI/NCCLS method; format: functional, organism-based
Leishmania donovani = assay: Antileishmanial activity against Leishmania donovani promastigotes after 48 hrs by alamar blue assay; format: functional, organism-based; conditions: Leishmania donovani, 48 h
[4] = Selectivity index, ratio of TC50 for african green monkey (Cercopithecus aethiops) Vero cells to IC50 for Plasmodium falciparum W2; format: toxicity, cell-based
Cryptococcus neoformans = assay: Antifungal activity against Cryptococcus neoformans ATCC 90113 by modified CLSI/NCCLS method; format: functional, organism-based
[5] = Cytotoxicity against human NCI60 cells after 48 hrs by neutral red assay; format: functional; conditions: NCI60, 48 h
Escherichia coli = assay: Antibacterial activity against Escherichia coli ATCC 35218 by modified CLSI/NCCLS method; format: functional, organism-based; conditions: Escherichia coli, ATCC 35218; read-out: IC50
[6] = Selectivity index, ratio of TC50 for african green monkey (Cercopithecus aethiops) Vero cells to IC50 for Plasmodium falciparum D6; format: toxicity, cell-based
Plasmodium falciparum [7] = assay: Antiplasmodial activity against Plasmodium falciparum D6 infected in RBCs by parasitic LDH release assay; format: functional, organism-based
In short: (§2)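 Infected erythrocytes at 2% parasitemia and 2% hematocrit, in RPMI 1640 with 10% human serum and amikacin 60 μg/mL, were exposed to serial dilutions under N2/O2/CO2 (90:5:5) at 37°C for 72 h. LDH was read with Malstat reagent (30 min), then NBT/PES in the dark (60 min), stopped with 5% acetic acid, at 650 nm. IC50 came from percent growth dose-response curves.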

Vero = assay: Toxicity against african green monkey Vero cells after 48 hrs by neutral red assay; format: cell-based; conditions: chlorocebus sabaeus, vero, 48 h; in short: as §1
Candida albicans = assay: Antifungal activity against Candida albicans ATCC 90028 by modified CLSI/NCCLS method; format: functional, organism-based
Plasmodium falciparum [8] = assay: Antiplasmodial activity against Plasmodium falciparum W2 infected in RBCs by parasitic LDH release assay; format: functional, organism-based; in short: as §2
BT-549 = assay: Cytotoxicity against human BT549 cells after 48 hrs by neutral red assay; format: functional, cell-based; conditions: bt-549; in short: as §1
Aspergillus fumigatus = assay: Antifungal activity against Aspergillus fumigatus ATCC 90906 by modified CLSI/NCCLS method; format: functional, organism-based
KB = assay: Cytotoxicity against human KB cells after 48 hrs by neutral red assay; format: functional, cell-based; conditions: kb; in short: as §1

SMILES: C[C@H]1[C@@H](OCc2cc(O)cc(O[C@H]3O[C@@H]4O[C@@]5(C)CC[C@H]6[C@H](C)CC[C@@H]([C@H]3C)[C@@]46OO5)c2)O[C@@H]2O[C@@]3(C)CC[C@H]4[C@H](C)CC[C@@H]1[C@@]24OO3
- IC50 (SK-OV-3): Not Active
- TC50 [1]: Not Active
- IC50 [2]: Not Active
- IC50 (Pseudomonas aeruginosa): Not Active
- IC50 (SK-MEL): Not Active
- CC50 [3]: > 7070 nM
- IC50 (Staphylococcus aureus): Not Active
- IC90 (Leishmania donovani): 32700 nM
- IC50 (Leishmania donovani; read-out: IC50): 5900 nM
- selectivity ratio [4]: > 1700
- IC50 (Cryptococcus neoformans): 1490 nM
- GI50 [5]: 24.5 nM
- TGI [5]: 2820 nM
- CC50 ([5]; read-out: LC50 (the source's name)): 15100 nM
- IC50 (Escherichia coli): 22300 nM
- selectivity ratio [6]: > 2380
- IC50 (Plasmodium falciparum [7]): 3 nM
- TC50 (Vero): Not Active
- IC50 (Candida albicans): Not Active
- IC50 (Plasmodium falciparum [8]): 4.2 nM
- IC50 (BT-549): Not Active
- IC50 (Aspergillus fumigatus): Not Active
- IC50 (KB): Not Active
